From ChEMBL document CHEMBL4325904 (Eur J Med Chem, 2019)
Activity calls are given as the source filed them. The calls are words filed in the database; no cut-off is given here.

Experiments:
Danio rerio = assay: Antiangiogenic activity in zebrafish embryo assessed as effect on blood vessel development at 10 uM administered from 24 to 50 hrs post fertilization for 24 hrs and measured after 72 hrs by alkaline phosphatase assay; assay type: functional, organism-based
Outline: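 Zebrafish embryos exposed at 10 µM from 24–50 hpf alongside vehicle-only controls; at 72 hpf embryos stained with alkaline phosphatase to visualise blood vessels.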

Homo sapiens [1] = species: Homo sapiens; assay: Selectivity ratio of IC50 for human HDAC9 to IC50 for recombinant N-terminal GST-tagged human HDAC6 (1 to 1215 residues)
Homo sapiens [2] = species: Homo sapiens; assay: Selectivity ratio of IC50 for recombinant N-terminal GST-tagged /C-terminal His-tagged human HDAC4 (627 to 1084 residues) to IC50 for recombinant N-terminal GST-tagged human HDAC6 (1 to 1215 residues)
Histone deacetylase 1 = Histone deacetylase 1 (Homo sapiens, UniProt Q13547); assay: Inhibition of recombinant full length C-terminal FLAG/His-tagged human HDAC1 (1 to 482 residues) expressed in sf21 cells using RHK-K(Ac)-AMC as substrate by fluorimetric assay
Sequence of Histone deacetylase 1 (Q13547 whole entry, the tested form may be a part): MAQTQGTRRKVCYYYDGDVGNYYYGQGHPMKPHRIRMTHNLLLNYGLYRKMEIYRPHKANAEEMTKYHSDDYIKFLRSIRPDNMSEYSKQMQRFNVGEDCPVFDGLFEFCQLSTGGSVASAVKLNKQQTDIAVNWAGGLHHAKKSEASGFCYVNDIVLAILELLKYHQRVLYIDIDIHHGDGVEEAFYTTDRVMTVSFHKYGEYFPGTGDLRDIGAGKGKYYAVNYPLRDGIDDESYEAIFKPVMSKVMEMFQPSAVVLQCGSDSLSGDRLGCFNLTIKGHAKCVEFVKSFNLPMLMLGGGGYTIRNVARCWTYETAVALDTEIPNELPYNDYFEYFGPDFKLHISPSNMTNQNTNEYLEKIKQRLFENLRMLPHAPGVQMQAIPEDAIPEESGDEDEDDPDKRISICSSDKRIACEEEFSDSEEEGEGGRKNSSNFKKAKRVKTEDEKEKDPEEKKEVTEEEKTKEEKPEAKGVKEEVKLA

Homo sapiens [3] = species: Homo sapiens; assay: Selectivity ratio of IC50 for recombinant N-terminal GST-tagged human HDAC7 (518 to 991 residues) to IC50 for recombinant N-terminal GST-tagged human HDAC6 (1 to 1215 residues)
[4] = Drug uptake in human A549 cells cytoplasm at 1 uM after 2 hrs by naphthalimide dye-based inverted light fluorescence confocal microscopic analysis; assay type: ADME, subcellular; settings: a549, 2 h
Outline: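 A549 cells incubated 2 hours with compound at 1 µM; intracellular distribution imaged by confocal microscopy with 405 nm laser excitation, emission collected at 460–560 nm.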

Homo sapiens [5] = species: Homo sapiens; assay: Selectivity ratio of IC50 for recombinant full length C-terminal GST-tagged human HDAC2 (1 to 488 residues) to IC50 for recombinant N-terminal GST-tagged human HDAC6 (1 to 1215 residues)
Histone deacetylase 5 = Histone deacetylase 5 (Homo sapiens, UniProt Q9UQL6); assay: Inhibition of recombinant C-terminal His-tagged human HDAC5 (656 to 1122 residues) expressed in insect cells using Boc-K(Ac)-AMC as substrate by fluorimetric assay
Sequence of Histone deacetylase 5 (Q9UQL6 whole entry, the tested form may be a part): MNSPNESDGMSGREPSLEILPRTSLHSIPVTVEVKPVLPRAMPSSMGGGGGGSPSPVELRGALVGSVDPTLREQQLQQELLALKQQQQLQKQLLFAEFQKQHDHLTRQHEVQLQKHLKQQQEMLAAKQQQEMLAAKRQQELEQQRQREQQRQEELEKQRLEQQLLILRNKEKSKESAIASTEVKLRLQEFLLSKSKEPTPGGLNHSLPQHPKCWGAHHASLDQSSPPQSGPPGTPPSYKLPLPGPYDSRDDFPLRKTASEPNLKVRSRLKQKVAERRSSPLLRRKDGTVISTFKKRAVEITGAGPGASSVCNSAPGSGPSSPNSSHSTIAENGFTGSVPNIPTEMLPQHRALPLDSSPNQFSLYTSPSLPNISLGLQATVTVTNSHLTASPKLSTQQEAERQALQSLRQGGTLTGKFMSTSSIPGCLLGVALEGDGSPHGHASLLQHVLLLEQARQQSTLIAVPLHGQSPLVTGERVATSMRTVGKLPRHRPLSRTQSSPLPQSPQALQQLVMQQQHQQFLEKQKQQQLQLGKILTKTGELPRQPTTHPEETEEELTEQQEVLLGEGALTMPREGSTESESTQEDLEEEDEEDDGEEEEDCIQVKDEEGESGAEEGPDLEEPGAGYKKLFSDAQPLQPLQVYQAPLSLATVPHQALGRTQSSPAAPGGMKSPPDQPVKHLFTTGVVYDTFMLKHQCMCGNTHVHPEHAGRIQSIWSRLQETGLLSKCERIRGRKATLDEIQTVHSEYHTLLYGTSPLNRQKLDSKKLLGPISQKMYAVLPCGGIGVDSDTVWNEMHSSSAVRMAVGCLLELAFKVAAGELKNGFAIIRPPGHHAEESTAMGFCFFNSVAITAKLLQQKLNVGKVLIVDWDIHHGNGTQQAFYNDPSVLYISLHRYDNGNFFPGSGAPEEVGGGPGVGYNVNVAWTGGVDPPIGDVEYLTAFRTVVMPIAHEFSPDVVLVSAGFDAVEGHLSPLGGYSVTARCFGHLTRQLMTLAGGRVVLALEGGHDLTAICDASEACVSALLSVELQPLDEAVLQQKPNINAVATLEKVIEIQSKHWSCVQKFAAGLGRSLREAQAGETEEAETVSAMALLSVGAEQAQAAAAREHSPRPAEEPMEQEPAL

Histone deacetylase 7 = molecular target: T1, Histone deacetylase 7 (Homo sapiens, UniProt Q8WUI4); assay: Inhibition of recombinant N-terminal GST-tagged human HDAC7 (518 to 991 residues) expressed in Baculovirus infected insect cells using Boc-K(Ac)-AMC as substrate by fluorimetric assay
T1 sequence (Q8WUI4 whole entry): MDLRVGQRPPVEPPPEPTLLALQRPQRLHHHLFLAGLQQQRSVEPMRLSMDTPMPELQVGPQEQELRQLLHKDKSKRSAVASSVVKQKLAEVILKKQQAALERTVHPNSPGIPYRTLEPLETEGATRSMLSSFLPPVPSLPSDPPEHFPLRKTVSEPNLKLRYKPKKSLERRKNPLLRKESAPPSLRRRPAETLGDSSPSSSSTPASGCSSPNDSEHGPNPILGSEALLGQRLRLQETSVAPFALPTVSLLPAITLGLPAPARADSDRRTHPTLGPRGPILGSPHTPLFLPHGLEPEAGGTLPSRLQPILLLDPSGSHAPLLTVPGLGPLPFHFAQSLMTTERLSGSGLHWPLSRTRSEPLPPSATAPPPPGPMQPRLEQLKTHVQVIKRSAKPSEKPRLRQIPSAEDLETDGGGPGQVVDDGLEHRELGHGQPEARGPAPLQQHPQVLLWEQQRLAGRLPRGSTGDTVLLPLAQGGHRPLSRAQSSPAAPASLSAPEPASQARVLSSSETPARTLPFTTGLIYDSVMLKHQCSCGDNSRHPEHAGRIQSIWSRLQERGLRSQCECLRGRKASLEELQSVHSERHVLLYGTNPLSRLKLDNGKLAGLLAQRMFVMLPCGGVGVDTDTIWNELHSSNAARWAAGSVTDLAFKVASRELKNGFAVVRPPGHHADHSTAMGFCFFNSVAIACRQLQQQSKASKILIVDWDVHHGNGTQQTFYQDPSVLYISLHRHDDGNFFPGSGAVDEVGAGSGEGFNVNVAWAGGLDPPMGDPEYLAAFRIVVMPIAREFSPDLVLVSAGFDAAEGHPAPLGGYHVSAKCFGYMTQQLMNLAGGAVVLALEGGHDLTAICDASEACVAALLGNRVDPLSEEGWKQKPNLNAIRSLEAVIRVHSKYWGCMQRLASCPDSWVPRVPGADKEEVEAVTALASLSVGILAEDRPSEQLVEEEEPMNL

[6] = molecular target: T2, Polyamine deacetylase HDAC10 (Homo sapiens, UniProt Q969S8); assay: Inhibition of human HDAC10 using RHKK-Ac as substrate by fluorimetric assay
T2 sequence (Q969S8 whole entry): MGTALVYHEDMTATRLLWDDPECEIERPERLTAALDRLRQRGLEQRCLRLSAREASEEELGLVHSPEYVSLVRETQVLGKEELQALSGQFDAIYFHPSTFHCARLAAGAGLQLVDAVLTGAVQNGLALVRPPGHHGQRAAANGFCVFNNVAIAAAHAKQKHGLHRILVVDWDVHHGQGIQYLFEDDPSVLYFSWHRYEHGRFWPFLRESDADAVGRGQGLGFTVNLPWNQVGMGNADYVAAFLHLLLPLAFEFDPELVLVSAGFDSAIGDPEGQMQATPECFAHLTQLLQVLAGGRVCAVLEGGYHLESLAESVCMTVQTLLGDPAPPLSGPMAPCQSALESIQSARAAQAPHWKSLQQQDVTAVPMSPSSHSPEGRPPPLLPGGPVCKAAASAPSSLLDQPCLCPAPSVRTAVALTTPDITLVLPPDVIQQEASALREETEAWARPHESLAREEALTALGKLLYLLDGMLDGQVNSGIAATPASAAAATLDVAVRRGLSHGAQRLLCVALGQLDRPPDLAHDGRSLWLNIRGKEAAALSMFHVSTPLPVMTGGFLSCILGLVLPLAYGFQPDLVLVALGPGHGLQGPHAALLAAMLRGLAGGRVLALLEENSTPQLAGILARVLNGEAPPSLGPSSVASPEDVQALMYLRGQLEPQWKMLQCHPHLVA

Homo sapiens [7] = species: Homo sapiens; assay: Selectivity ratio of IC50 for recombinant full length C-terminal FLAG/His-tagged human HDAC1 (1 to 482 residues) to IC50 for recombinant N-terminal GST-tagged human HDAC6 (1 to 1215 residues)
Homo sapiens [8] = species: Homo sapiens; assay: Selectivity ratio of IC50 for human recombinant full length C-terminal His-tagged HDAC3 (1 to 428 residues)/N-terminal GST-tagged NCOR2 (395 to 489 residues) to IC50 for recombinant N-terminal GST-tagged human HDAC6 (1 to 1215 residues)
Histone deacetylase 9 = Histone deacetylase 9 (Homo sapiens, UniProt Q9UKV0); assay: Inhibition of human HDAC9 using Boc-Lys(trifluoroacetyl)-AMC as substrate by fluorimetric assay
Sequence of Histone deacetylase 9 (Q9UKV0 whole entry, the tested form may be a part): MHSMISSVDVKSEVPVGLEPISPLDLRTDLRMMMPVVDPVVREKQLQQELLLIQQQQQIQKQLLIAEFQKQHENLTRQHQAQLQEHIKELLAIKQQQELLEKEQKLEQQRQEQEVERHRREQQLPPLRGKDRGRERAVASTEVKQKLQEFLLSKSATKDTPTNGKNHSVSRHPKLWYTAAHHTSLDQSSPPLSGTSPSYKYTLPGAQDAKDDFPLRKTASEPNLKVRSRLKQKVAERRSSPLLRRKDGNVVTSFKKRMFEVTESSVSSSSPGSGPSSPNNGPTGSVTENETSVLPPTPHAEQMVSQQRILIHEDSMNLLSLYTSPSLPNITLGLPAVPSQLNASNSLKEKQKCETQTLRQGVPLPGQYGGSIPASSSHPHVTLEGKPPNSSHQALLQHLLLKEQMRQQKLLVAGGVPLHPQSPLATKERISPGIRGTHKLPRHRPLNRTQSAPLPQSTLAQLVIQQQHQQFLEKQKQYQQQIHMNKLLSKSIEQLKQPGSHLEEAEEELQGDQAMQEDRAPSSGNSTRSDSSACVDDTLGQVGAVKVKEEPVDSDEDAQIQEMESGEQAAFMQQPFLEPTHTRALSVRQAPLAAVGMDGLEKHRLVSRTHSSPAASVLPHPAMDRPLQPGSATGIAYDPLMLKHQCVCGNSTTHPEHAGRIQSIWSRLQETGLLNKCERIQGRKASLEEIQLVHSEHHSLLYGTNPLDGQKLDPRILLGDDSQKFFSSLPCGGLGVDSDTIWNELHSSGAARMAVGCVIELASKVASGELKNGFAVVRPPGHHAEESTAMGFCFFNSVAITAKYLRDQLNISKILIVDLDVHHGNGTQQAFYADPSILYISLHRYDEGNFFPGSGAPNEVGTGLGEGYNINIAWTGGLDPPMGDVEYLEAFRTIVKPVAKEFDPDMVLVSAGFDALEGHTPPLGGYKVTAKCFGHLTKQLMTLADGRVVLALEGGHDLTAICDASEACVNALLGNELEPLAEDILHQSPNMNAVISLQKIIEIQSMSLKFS

Homo sapiens [9] = species: Homo sapiens; assay: Selectivity ratio of IC50 for human HDAC10 to IC50 for recombinant N-terminal GST-tagged human HDAC6 (1 to 1215 residues)

| Activity (Danio rerio) | Ratio IC50 (Homo sapiens [1]) | Ratio IC50 (Homo sapiens [2]) | IC50 (Histone deacetylase 1) [µM] | Ratio IC50 (Homo sapiens [3]) | Drug uptake [4] | Ratio IC50 (Homo sapiens [5]) | IC50 (Histone deacetylase 5) [µM] | IC50 (Histone deacetylase 7) [µM] | IC50 [6] [µM] | Ratio IC50 (Homo sapiens [7]) | Ratio IC50 (Homo sapiens [8]) | IC50 (Histone deacetylase 9) [µM] | Ratio IC50 (Homo sapiens [9]) | Compound |
| --- | --- | --- | --- | --- | --- | --- | --- | --- | --- | --- | --- | --- | --- | --- |
| Active | > 2000 | 1500 | 1.98 | 910 | Active | 240 | 3.4 | 3.2 | 0.66 | 560 to 566 | 100 to 103 | 9.3 | 190 | O=C(CCCCCN1C(=O)c2cccc3c(NCc4ccccc4)ccc(c23)C1=O)NO |
| Active | > 2000 | > 2000 | 0.59 | 1900 | Active | 88 | 5.3 | 9.4 | 0.32 | 120 to 123 | 23 | > 10 | 67 | CCCNc1ccc2c3c(cccc13)C(=O)N(CCCCCC(=O)NO)C2=O |
